# Measurements of several laboratories.
# Protocols differ between the studies behind these lines.
SMILES,organism,assay,test system,setting,quantity,value
C[C@@]1(O)[C@H](O)[C@@H](CO)O[C@H]1n1ccc(N)nc1=O,Hepatitis C virus,"viral replication, inhibitor",Huh-7,replicon,EC90,5.8 µM
NC(=O)c1ncn([C@@H]2O[C@H](CO)[C@@H](O)[C@H]2O)n1,Enterovirus B,cytopathic effect,"Vero, B3 CVB3",,IC50,1580 µM
COC(=O)N[C@H](CC(C)C)C(=O)N1CCC[C@H]1C(=O)Nc1cccc(C#CC#Cc2cccc(NC(=O)[C@@H]3CCCN3C(=O)[C@@H](CC(C)C)NC(=O)OC)c2)c1,Hepatitis C virus,"viral replication, inhibitor, luciferase","Huh-5-2, GETYPE1B","72 h, replicon",EC50,0.0686 nM
CCCCCCC/C=C/C(=O)N1C(=O)/C(=C(/C)O)C(=O)C1CO (stereo not shown),Proteus mirabilis,microbial growth,ATCC25933,,MIC,> 200 µg/mL
CCOC(=O)N[C@@H](CC(C)C)C(=O)N1CCC[C@@H]1C(=O)Nc1ccc(C#CC#Cc2ccc(NC(=O)[C@H]3CCCN3C(=O)[C@H](CC(C)C)NC(=O)OCC)cc2)cc1,Hepatitis C virus,"viral replication, inhibitor, luciferase","Huh-5-2, GETYPE1B","72 h, replicon",EC50,5630 nM
CCCCC(=O)N1C(=O)/C(=C(/C)O)C(=O)C1CC(C)C (stereo not shown),Proteus mirabilis,microbial growth,ATCC25933,,MIC,> 200 µg/mL
Nc1ncnc2c1c([N+](=O)[O-])cn2[C@@H]1C=C(CO)[C@@H](O)[C@H]1O,Hepatitis C virus,"viral replication, inhibitor, luciferase",Huh7 ET,"20 µM, replicon",inhibition,31.5%
Nc1nc2c(ncn2[C@@H]2O[C@H](CO)[C@@H](F)[C@@H]2F)c(=O)[nH]1,Hepatitis C virus,"viral replication, inhibitor",Huh-7,replicon,EC50,> 10000 nM
COc1ccc(CN2C[C@H]3CC[C@@H]4[C@](C)(COC(C)=O)[C@H](OC(C)=O)CC[C@@]4(C)[C@@H]3C[C@@H]2C2=CCOC2=O)cc1,unidentified human coronavirus,cytopathic effect,MRC5,"25 µM, 72 h",inhibition,5.1%
CCn1cc(C(=O)O)c(=O)c2cc(F)c(N3CCNCC3)cc21,Acinetobacter baumannii,"microbial killing, broth dilution",BAA747,,MBC,16 µM
CC(=O)OC[C@@]1(C)[C@H]2CC[C@@H]3CN(CCC(C)C)[C@@H](C4=CCOC4=O)C[C@H]3[C@]2(C)CC[C@H]1OC(C)=O,unidentified human coronavirus,cytopathic effect,MRC5,"25 µM, 72 h",inhibition,105%
O=C(Nc1ccccc1-c1ccc(F)c(F)c1)c1nccnc1C(F)(F)F,Colletotrichum orbiculare,microbial growth,,,EC50,> 100 µg/mL
CC(=O)OC[C@@]1(C)[C@H]2CC[C@@H]3CN(Cc4ccc(Br)cc4)[C@@H](C4=CCOC4=O)C[C@H]3[C@]2(C)CC[C@H]1OC(C)=O,unidentified human coronavirus,cytopathic effect,MRC5,"25 µM, 72 h",inhibition,107%
COC(=O)N[C@H](C(=O)N1CCC[C@H]1c1ncc(-c2ccc(-c3ccc(-c4cnc([C@@H]5CCCN5C(=O)[C@@H](NC(=O)OC)C(C)C)[nH]4)cc3)cc2)[nH]1)C(C)C,Hepatitis C virus,"viral replication, inhibitor","HeLa, GETYPE2A",replicon,EC50,0.0037 nM
N#CC(=Cc1ccc(Cl)cc1)C1=NC(=O)C(=Cc2cn(-c3ccccc3)nc2-c2ccccc2)S1,Acinetobacter baumannii,"microbial growth, well diffusion",,100000 µg/mL,inhibition zone,20 mm
CCOC(=O)N[C@@H](C(=O)N1CCC[C@@H]1C(=O)Nc1cccc(C#CC#Cc2cccc(NC(=O)[C@H]3CCCN3C(=O)[C@H](NC(=O)OCC)C(C)C)c2)c1)C(C)C,Hepatitis C virus,"viral replication, inhibitor, luciferase","Huh-5-2, GETYPE1B","72 h, replicon",EC50,> 10000 nM
Cc1c(NN=C2SC(C(C#N)=Cc3ccccc3)=NC2=O)c(=O)n(-c2ccccc2)n1C,Acinetobacter baumannii,"microbial growth, well diffusion",,100000 µg/mL,inhibition zone,16 mm
CCCCCCC/C=C/C(=O)N1C(=O)/C(=C(\O)C2CCNCC2)C(=O)C1CC(C)C (stereo not shown),Proteus mirabilis,microbial growth,ATCC25933,,MIC,200 µg/mL
O=C(OC[C@H]1O[C@H](n2cnc3c(Cl)nc(Cl)nc32)[C@@H](F)[C@@H]1F)c1ccccc1,Hepatitis C virus,"viral replication, inhibitor",Huh-7,replicon,EC50,< 10000 nM
CCOC(=O)N[C@@H](CC(C)C)C(=O)N1CCC[C@H]1C(=O)Nc1cccc(C#CC#Cc2cccc(NC(=O)[C@@H]3CCCN3C(=O)[C@H](CC(C)C)NC(=O)OCC)c2)c1,Hepatitis C virus,"viral replication, inhibitor, luciferase",GETYPE4A,replicon,EC50,40.9 nM
Cc1ccc(C(=O)CNc2nc(NS(=O)(=O)c3ccccc3)ncc2-c2nc3ccccc3s2)cc1,Enterovirus B,plaque formation,"BGM, B4",,IC50,90 µg/mL
CCCCCCC/C=C/C(=O)N1C(=O)/C(=C(\O)c2ccc(OCOCCOC)cc2)C(=O)C1CC(C)C (stereo not shown),Proteus mirabilis,microbial growth,ATCC25933,,MIC,> 200 µg/mL
Cc1ccc(-c2nn(-c3ccccc3)cc2C=C(C#N)C2=NC(=O)CS2)cc1,Acinetobacter baumannii,"microbial growth, well diffusion",,100000 µg/mL,inhibition zone,20 mm
Cc1ccc(S(=O)(=O)Nc2nc(N)c(-c3nc4ccccc4s3)c(-c3ccc(Cl)cc3)n2)cc1,Enterovirus B,plaque formation,"BGM, B4",,IC50,74 µg/mL
CCOC(=O)c1cc(C#N)c(=O)n(NS(=O)(=O)c2ccc(C)cc2)c1N,Enterovirus B,plaque formation,"BGM, B4",,IC50,90 µg/mL
COc1ccc(CN2C[C@H]3CC[C@@H]4[C@](C)(CO)[C@H](O)CC[C@@]4(C)[C@@H]3C[C@@H]2C2=CCOC2=O)cc1,unidentified human coronavirus,cytopathic effect,MRC5,"25 µM, 72 h",inhibition,1.9%
CO[C@@H](C(N)=O)[C@H](NC(=O)c1ccc(NC(=O)c2ccc(C#N)cc2)cc1)C(=O)Nc1ccc(C(=O)Nc2ccc(C(=O)Nc3ccc(C(=O)O)cc3)c(O)c2OC(C)C)cc1,Proteus mirabilis,microbial growth,DSM4479,,MIC,4 µg/mL
COC(=O)N[C@H](C(=O)N1CCC[C@H]1C(=O)Nc1ccc(C#CC#Cc2ccc(NC(=O)[C@@H]3CCCN3C(=O)[C@@H](NC(=O)OC)C(C)C)cc2)cc1)C(C)C,Hepatitis C virus,"viral replication, inhibitor, luciferase","Huh-5-2, GETYPE1B","72 h, replicon",EC50,10 nM
C[C@]1(CO)[C@H]2CC[C@@H]3CN(Cc4ccco4)[C@@H](C4=CCOC4=O)C[C@H]3[C@]2(C)CC[C@H]1O,unidentified human coronavirus,cytopathic effect,MRC5,"25 µM, 72 h",inhibition,-7.7%
COC(=O)N[C@H](C(=O)N1CCC[C@H]1C(=O)Nc1cccc(C#CC#Cc2cccc(NC(=O)[C@@H]3CCCN3C(=O)[C@@H](NC(=O)OC)C(C)C)c2)c1)C(C)C,Hepatitis C virus,"viral replication, inhibitor, luciferase","Huh-5-2, GETYPE1B","72 h, replicon",EC50,0.121 nM
Nc1nc(N)c2ncn([C@@H]3O[C@H](CO)[C@@H](F)[C@@H]3F)c2n1,Hepatitis C virus,"viral replication, inhibitor",Huh-7,replicon,EC50,> 10000 nM
CC(=O)OC[C@@]1(C)[C@H]2CC[C@@H]3CN(Cc4ccc(C(C)(C)C)cc4)[C@@H](C4=CCOC4=O)C[C@H]3[C@]2(C)CC[C@H]1OC(C)=O,unidentified human coronavirus,cytopathic effect,MRC5,"25 µM, 72 h",inhibition,94.1%
[N-]=[N+]=Nc1nc(N=[N+]=[N-])c2ncn([C@@H]3O[C@H](COC(=O)c4ccccc4)[C@@H](F)[C@@H]3F)c2n1,Hepatitis C virus,"viral replication, inhibitor",Huh-7,replicon,EC50,> 10000 nM
COc1cc(O)c(CC=C(C)C)c(O)c1C(=O)/C=C/c1ccc(O)cc1,Leishmania tarentolae,"parasite growth, resazurin",,"48 h, promastigote",IC50,0.78 µM
Cc1c(NN=C2SC(C(C#N)=Cc3ccc(Cl)cc3)=NC2=O)c(=O)n(-c2ccccc2)n1C,Acinetobacter baumannii,"microbial growth, well diffusion",,100000 µg/mL,inhibition zone,13 mm
CCOC(=O)N[C@@H](C(=O)N1CCC[C@H]1C(=O)Nc1ccc(C#CC#Cc2ccc(NC(=O)[C@@H]3CCCN3C(=O)[C@H](NC(=O)OCC)C(C)C)cc2)cc1)C(C)C,Hepatitis C virus,"viral replication, inhibitor, luciferase","Huh-5-2, GETYPE1B","72 h, replicon",EC50,267 nM
O=C(CNc1nc(NS(=O)(=O)c2ccccc2)ncc1-c1nc2ccccc2s1)c1ccc(Cl)cc1,Enterovirus B,plaque formation,"BGM, B4",,IC50,92 µg/mL
C/C(O)=C1\C(=O)C(CC(C)C)N(C(=O)CCCCCc2ccccc2)C1=O (stereo not shown),Proteus mirabilis,microbial growth,ATCC25933,,MIC,> 200 µg/mL
OC[C@H]1O[C@@H](n2cnc3c(NCc4ccccc4)nc(Cl)nc32)[C@@H](F)[C@@H]1F,Hepatitis C virus,"viral replication, inhibitor",Huh-7,replicon,EC50,2900 nM
CCOC(=O)N[C@H](C(=O)N1CCC[C@H]1C(=O)Nc1cccc(C#CC#Cc2cccc(NC(=O)[C@@H]3CCCN3C(=O)[C@@H](NC(=O)OCC)[C@@H](C)CC)c2)c1)[C@H](C)CC,Hepatitis C virus,"viral replication, inhibitor, luciferase","Huh-5-2, GETYPE1B","72 h, replicon",EC50,392 nM
Nc1nc(Cl)c2ncn([C@@H]3O[C@H](CO)[C@@H](F)[C@@H]3F)c2n1,Hepatitis C virus,"viral replication, inhibitor",Huh-7,replicon,EC90,> 10 µM
N#CC(=Cc1ccccc1O)C1=NC(=O)C(=Cc2cn(-c3ccccc3)nc2-c2ccccc2)S1,Acinetobacter baumannii,"microbial killing, broth dilution",,,MBC,0.25 µg/mL
CC1(C)OC[C@@]2(C)[C@H]3CC[C@@H]4CN(Cc5ccc(C(F)(F)F)cc5)[C@@H](C5=CCOC5=O)C[C@H]4[C@]3(C)CC[C@H]2O1,unidentified human coronavirus,cytopathic effect,MRC5,"25 µM, 72 h",inhibition,88.3%
Nc1nc(Cl)c2ncn([C@@H]3O[C@H](COC(=O)c4ccccc4)[C@@H](F)[C@@H]3F)c2n1,Hepatitis C virus,"viral replication, inhibitor",Huh-7,replicon,EC90,10 µM
CC(=O)OC[C@@]1(C)[C@H]2CC[C@@H]3CN(Cc4ccc(O)cc4)[C@@H](C4=CCOC4=O)C[C@H]3[C@]2(C)CC[C@H]1OC(C)=O,unidentified human coronavirus,cytopathic effect,MRC5,"25 µM, 72 h",inhibition,50.4%
CCOC(=O)c1c(N)csc1-c1cn(-c2ccccc2)nc1-c1ccc(C)cc1,Acinetobacter baumannii,"microbial growth, well diffusion",,100000 µg/mL,inhibition zone,29 mm
